Experimental data reported in ChEMBL document CHEMBL2040794, “Synthesis and structure-activity analysis of new phosphonium salts with potent activity against African trypanosomes” (J Med Chem, 2012).
Activity calls are given as the source filed them. The calls are words filed in the database; no cut-off is given here.

Experiments:
[1] = Selectivity index, ratio of EC50 for rat L6 cells to EC50 for Trypanosoma brucei rhodesiense STIB900; assay type: toxicity, cell-based; settings: L6 cells, read-out: Ratio EC50
Summary of the method: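 Ratio of EC₅₀ in L6 cells to EC₅₀ against T. b. rhodesiense STIB900, both from Alamar blue assays.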

[2] = test system: Trypanosoma brucei brucei; experiment: Antitrypanosomal activity against Trypanosoma brucei brucei bloodstream forms assessed as decrease in cell count at 2 times EC50 after 12 hrs by hemocytometric analysis; assay type: functional, organism-based
Summary of the method: (§1)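 Bloodstream-form T. b. brucei cultures started at 10⁵ cells/mL, with or without a range of compound concentrations (0.05, 0.25, 1 μM for the example shown) present continuously. Cell density tracked over 48 h by manual hemocytometer counts done in triplicate; mean values plotted.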

[3] = test system: Trypanosoma brucei brucei; experiment: Antitrypanosomal activity against Trypanosoma brucei brucei bloodstream forms assessed as decrease in cell count at 0.25 uM treated for 48 hrs followed by washout after 4 hrs measured after 44 hrs by hemocytometric analysis; assay type: functional, organism-based
Summary of the method: (§2)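 T. b. brucei bloodstream forms seeded at 10⁵ cells/mL with 0.25 μM compound; drug removed by centrifugation (1100g) after 30 min or 4 h and cells resuspended in drug-free fresh medium, or fresh medium still containing 0.25 μM compound; drug-free control run alongside. Growth followed over 48 h by microscopic hemocytometer counts in triplicate, averages reported.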

[4] = test system: Trypanosoma brucei brucei; experiment: Antitrypanosomal activity against diminazene-, pentamidine-, and melaminophenyl arsenical-resistant HAPT1-deficient Trypanosoma brucei brucei B48 after 3 days by alamar blue assay; assay type: functional, organism-based; settings: Trypanosoma brucei, B48, 72 h
Summary of the method: (§3)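 Bloodstream-form T. b. brucei (wild-type s427; TbAT1-KO, made from s427 by TbAT1 deletion; B48, selected from TbAT1-KO in vitro on pentamidine, lacking functional HAPT1). Cells were exposed to compound for 48 h, then resazurin (Alamar blue) was added for a further 24 h. A single fluorescence reading gave EC50.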

[5] = Inhibition of Trypanosoma brucei brucei HAPT1 assessed as [3H]-pentamidine uptake after 60 secs by scintillation counting
Summary of the method: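 HAPT1 transport: late-log T. b. brucei grown in HMI-9 + 10% FBS, washed into HEPES/bicarbonate assay buffer with 14 mM glucose, pH 7.3. [³H]-pentamidine at 30 nM final for 60 s with inhibitor; stopped with 2 mM ice-cold unlabeled pentamidine and spin through oil. Scintillation counting, sigmoid fit for Ki; triplicates, ≥3 independent experiments.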

[6] = test system: Trypanosoma brucei brucei; experiment: Antitrypanosomal activity against wild type Trypanosoma brucei brucei Lister 427 after 3 days by alamar blue assay; assay type: functional, organism-based; settings: Trypanosoma brucei, Lister 427, 72 h; summary of the method: as §3
[7] = test system: L6; experiment: Cytotoxicity against rat L6 cells after 72 hrs by alamar blue assay; assay type: cell-based; settings: Rattus norvegicus, L6, 72 h
[8] = Selectivity index, ratio of EC50 for human HEK cells to EC50 for wild type Trypanosoma brucei brucei Lister 427; assay type: toxicity, cell-based, HEK293; settings: HEK cells, read-out: Ratio EC50
Summary of the method: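 Ratio of EC₅₀ in HEK cells to EC₅₀ in wild-type T. b. brucei s427, both from resazurin assays.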

[9] = test system: Trypanosoma brucei brucei; experiment: Antitrypanosomal activity against Trypanosoma brucei brucei bloodstream forms assessed as decrease in cell count at 0.25 uM treated for 48 hrs followed by washout after 30 mins and measured after 48 hrs by hemocytometric analysis; assay type: functional, organism-based; summary of the method: as §2
[10] = test system: Trypanosoma brucei brucei; experiment: Antitrypanosomal activity against diminazene aceturate-resistant TbAT1 gene-deficient Trypanosoma brucei brucei AT1-KO after 3 days by alamar blue assay; assay type: functional, organism-based; settings: Trypanosoma brucei, AT1-KO, 72 h; summary of the method: as §3
[11] = Cytotoxicity against human HEK cells after 3 days by alamar blue assay; assay type: cell-based, HEK293; settings: Homo sapiens, HEK293, 72 h
Summary of the method: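 Human embryonic kidney cells tested by resazurin (Alamar blue) assay: 48 h with compound, then 24 h more after dye addition, single reading; EC₅₀ derived.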

[12] = test system: Trypanosoma brucei brucei; experiment: Antitrypanosomal activity against Trypanosoma brucei brucei bloodstream forms assessed as decrease in cell count at 0.25 uM treated for 48 hrs followed by washout after 4 hrs by hemocytometric analysis; assay type: functional, organism-based; summary of the method: as §2
[13] = test system: Trypanosoma brucei brucei; experiment: Antitrypanosomal activity against Trypanosoma brucei brucei bloodstream forms assessed as decrease in cell count at EC50 after 36 hrs by hemocytometric analysis; assay type: functional, organism-based; summary of the method: as §1
[14] = test system: Trypanosoma brucei brucei; experiment: Resistance factor, ratio of EC50 for diminazene aceturate-resistant TbAT1 gene-deficient Trypanosoma brucei brucei AT1-KO to EC50 for wild type Trypanosoma brucei brucei Lister 427; assay type: functional
Summary of the method: (§4)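 Resistance factor is the EC50 in the resistant line (TbAT1-KO or B48) divided by the EC50 in wild-type s427. […] Resistant and wild-type EC50s were compared by Student t-test.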

[15] = Inhibition of Trypanosoma brucei brucei LAPT1 assessed as [3H]-pentamidine uptake after 120 secs by scintillation counting
Summary of the method: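 LAPT1 transport: late-log trypanosomes from HMI-9/10% FBS culture washed into pH 7.3 HEPES-bicarbonate-glucose buffer; 1 μM final [³H]-pentamidine uptake over 120 s with competitor. Uptake terminated with 2 mM ice-cold pentamidine and oil centrifugation; counted by scintillation, Ki from sigmoid curves; triplicate, at least three separate occasions.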

[16] = test system: Trypanosoma brucei rhodesiense; experiment: Antitrypanosomal activity against Trypanosoma brucei rhodesiense STIB900 infected in rat L6 cells after 72 hrs by alamar blue assay; assay type: functional, organism-based; settings: Trypanosoma brucei, STIB900, 72 h
[17] = test system: Trypanosoma brucei brucei; experiment: Resistance factor, ratio of EC50 for diminazene-, pentamidine-, and melaminophenyl arsenical-resistant HAPT1-deficient Trypanosoma brucei brucei B48 to EC50 for wild type Trypanosoma brucei brucei Lister 427; assay type: functional; summary of the method: as §4
[18] = test system: Trypanosoma brucei brucei; experiment: Antitrypanosomal activity against wild type Trypanosoma brucei brucei Lister 427 assessed as decrease in viability at 70 to 120 times EC50 after 8 hrs by propidium iodide staining-based fluorescence microscopic analysis; assay type: functional, organism-based
Summary of the method: (§5)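 Real-time propidium iodide integrity assay: 5 × 10⁵ trypanosomes per well in HMI-9 plus 10% FBS containing 9 μM PI, 37 °C, 5% CO₂. Fluorescence read on a plate fluorimeter (ex 544/em 620 nm) every 2 min for 250 cycles, more than 8 h. Strains run in parallel on one plate.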

[19] = test system: Trypanosoma brucei brucei; experiment: Antitrypanosomal activity against diminazene aceturate-resistant TbAT1 gene-deficient Trypanosoma brucei brucei AT1-KO assessed as decrease in viability at 15 times EC50 after 8 hrs by propidium iodide staining-based fluorescence microscopic analysis; assay type: functional, organism-based
Summary of the method: (§6)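 Trypanosomes at 5 × 10⁵ cells/well in HMI-9 with 10% FBS and 9 μM propidium iodide, with compound at a range of concentrations. Fluorescence (ex 544, em 620 nm) was read every 2 min for 250 cycles (>8 h) at 37 °C and 5% CO2. All three strains ran in parallel on one plate, with drug-free controls.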

[20] = test system: Trypanosoma brucei brucei; experiment: Antitrypanosomal activity against wild type Trypanosoma brucei brucei Lister 427 assessed as decrease in viability at > 3.3 uM after 8 hrs by propidium iodide staining-based fluorescence microscopic analysis; assay type: functional, organism-based; summary of the method: as §5
[21] = test system: Trypanosoma brucei brucei; experiment: Antitrypanosomal activity against diminazene-, pentamidine-, and melaminophenyl arsenical-resistant HAPT1-deficient Trypanosoma brucei brucei B48 harboring HAPT mutant gene assessed as decrease in viability at > 3.3 uM after 8 hrs by propidium iodide staining-based fluorescence microscopic analysis; assay type: functional, organism-based; summary of the method: as §6
[22] = test system: Trypanosoma brucei brucei; experiment: Antitrypanosomal activity against diminazene aceturate-resistant TbAT1 gene-deficient Trypanosoma brucei brucei AT1-KO assessed as decrease in viability at > 3.3 uM after 8 hrs by propidium iodide staining-based fluorescence microscopic analysis; assay type: functional, organism-based; summary of the method: as §6
[23] = test system: Trypanosoma brucei brucei; experiment: Antitrypanosomal activity against diminazene-, pentamidine-, and melaminophenyl arsenical-resistant HAPT1-deficient Trypanosoma brucei brucei B48 harboring HAPT mutant gene assessed as decrease in viability at 15 times EC50 after 8 hrs by propidium iodide staining-based fluorescence microscopic analysis; assay type: functional, organism-based; summary of the method: as §6
[24] = test system: Trypanosoma brucei brucei; experiment: Antitrypanosomal activity against wild type Trypanosoma brucei brucei Lister 427 assessed as decrease in viability at >700 times EC50 after 8 hrs by propidium iodide staining-based fluorescence microscopic analysis; assay type: functional, organism-based; summary of the method: as §5

SMILES | selectivity ratio [1] | Activity [3] | EC50 [4] | Ki [5] | EC50 [6] | EC50 [7] | selectivity ratio [8] | Activity [9] | EC50 [10] | EC50 [11] | Activity [12] | Ratio EC50 [14] | Ki [15] | EC50 [16] | Ratio EC50 [17] | other results
CCCCCC[P+](CCCCCC)(CCCCCC)Cc1ccc(Oc2ccc(C[P+](CCCCCC)(CCCCCC)CCCCCC)cc2)cc1.[Br-].[Br-] | 9 | Active | 0.041 µM | 53 µM | 0.037 µM | 1.03 µM | 593 | inactive | 0.045 µM | 22.1 µM | Active | 1.2 | 7.2 µM | 0.109 µM | 1.1 | Activity [2]: Active; Activity [13]: Active
CCCCC[P+](CCCCC)(CCCCC)Cc1ccc(C(=O)c2ccc(C[P+](CCCCC)(CCCCC)CCCCC)cc2)cc1.[Br-].[Br-] | 30 |  | 0.18 µM | 5.2 µM | 0.2 µM | 8.7 µM | 338 |  | 0.17 µM | 66.8 µM |  | 0.8 | 2.2 µM | 0.289 µM | 0.9 | Activity [18]: Active; Activity [19]: Active; Activity [20]: Active; Activity [21]: Active; Activity [22]: Active; Activity [23]: Active
CCCCCC[P+](CCCCCC)(CCCCCC)Cc1ccc(Cc2ccc(C[P+](CCCCCC)(CCCCCC)CCCCCC)cc2)cc1.[Br-].[Br-] | 5 | Active | 0.039 µM |  | 0.033 µM | 0.964 µM | 543 | inactive | 0.033 µM | 18.1 µM | Active | 1 | 9.5 µM | 0.18 µM | 1.2 | 
C[P+](C)(C)Cc1ccc(C(=O)c2ccc(C[P+](C)(C)C)cc2)cc1 |  |  | > 100 µM | > 250 µM | > 100 µM | > 173 µM |  |  | > 100 µM |  |  |  | > 250 µM | 127 µM |  | 
CC(=O)N(c1ccc(C[P+](c2ccc(C)cc2)(c2ccc(C)cc2)c2ccc(C)cc2)cc1)c1ccc(C[P+](c2ccc(C)cc2)(c2ccc(C)cc2)c2ccc(C)cc2)cc1.[Br-].[Br-] | 137 |  | 0.29 µM | 9.2 µM | 0.32 µM | 21.8 µM | > 930 |  | 0.3 µM | > 300 µM |  | 0.9 | 3.6 µM | 0.159 µM | 0.9 | 
N=C(N)c1ccc(OCCCCCOc2ccc(C(=N)N)cc2)cc1 [PENTAMIDINE] |  |  | 0.567 µM | 0.036 µM | 0.008 µM |  |  |  | 0.009 µM |  |  | 1.1 | 56.2 µM |  | 70.9 | 
O=C(c1ccc(C[P+](C2CCCCC2)(C2CCCCC2)C2CCCCC2)cc1)c1ccc(C[P+](C2CCCCC2)(C2CCCCC2)C2CCCCC2)cc1.[Br-].[Br-] | 166 |  | 0.25 µM |  | 0.14 µM | 32.7 µM | > 2100 |  | 0.23 µM | > 300 µM |  | 1.6 | 39 µM | 0.197 µM | 1.8 | 
Cc1ccc([P+](Cc2ccc(Oc3ccc(C[P+](c4ccc(C)cc4)(c4ccc(C)cc4)c4ccc(C)cc4)cc3)cc2)(c2ccc(C)cc2)c2ccc(C)cc2)cc1.[Br-].[Br-] | 14 | Active | 0.021 µM |  | 0.024 µM | 2.34 µM | 3570 | inactive | 0.025 µM | 85.7 µM | Active | 1 |  | 0.17 µM | 0.8 | 
Cc1ccc(C[P+](c2ccccc2)(c2ccccc2)c2ccccc2)cc1 |  |  |  |  |  |  |  |  |  |  |  |  |  |  |  | Activity [24]: Active
